Experiments:
Assay type in all cases: functional
Conditions in all cases: route oral
Rattus norvegicus [1] = test: Compound was tested for the inhibition of rat reversed passive Arthus pleurisy after peroral administration of 100 mg/kg dose at 0.71 mL of exudate volume with 0.84 mL of control (injected intrapleurally)
Method in brief: (§1)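 Male Wistar rats (about 250 g) were given compound orally before the antiserum. Under ether anesthesia, 0.2 mL rabbit anti-egg albumin antiserum was injected intrapleurally. After 30 min, egg albumin (15 mg/100 g body weight in 0.1 mL saline) was given iv. Rats were killed 4.5 h later and the thoracic cavity was rinsed with 5 mL saline. Exudate volume and infiltrated cell number were measured, with inhibition % versus controls as mean ± SEM.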

Rattus norvegicus [2] = test: Inhibition of Zymosan-induced rat's paw edema(ZPE) after peroral administration of 100 mg/kg dose.
Method in brief: (§2)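 Male Wistar rats (about 150 g) were dosed orally with compound suspended in 5% arabic gum, 1 h before a subplantar hind-paw injection of 0.1 mL saline. The irritant was 1% zymosan for 33 or 1% λ-carrageenin for 34. Paw volume was measured by plethysmograph before dosing and at 4 h (zymosan) or 3 h (carrageenin). Swelling is relative to initial volume, as mean ± SEM. % inhibition is versus the control group's mean swelling.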

Rattus norvegicus [3] = test: Inhibition of carrageenan-induced rat's paw edema (CPE) after peroral administration of 100 mg/kg dose.; method in brief: as §2
Rattus norvegicus [4] = test: Compound was tested for the inhibition of rat reversed passive Arthus pleurisy after peroral administration of 100 mg/kg dose at 4.4*10e6 no of cells with 5.72*10e6 cells of control
Method in brief: (§3)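 Male Wistar rats (about 250 g) under ether received 0.2 mL rabbit anti-egg-albumin antiserum intrapleurally. Thirty min later they got 15 mg EA/100 g body weight in 0.1 mL saline iv. Compounds were given orally beforehand. Rats were killed 4.5 h after induction and the thoracic cavity rinsed with 5 mL saline. Exudate volume and infiltrated cell count were read as mean ± SE. % inhibition is versus control.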

Rattus norvegicus [5] = test: Antiinflammatory activity on Carrageenan rat's paw edema(CPE) after peroral administration of 100 mg/kg dose with control swelling of 64.2%
Rattus norvegicus [6] = test: Antiinflammatory activity on Zymosan-induced rat's paw edema(ZPE) after peroral administration of 100 mg/kg dose with control swelling of 71.7%
Method in brief: (§4)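 Male Wistar rats weighing about 150 g were dosed orally with compound suspended in 5% arabic gum. 1 h later, 1% zymosan in 0.1 mL saline was injected subplantarly into the hind paw. Paw volume was measured by plethysmograph before dosing and 4 h after zymosan, with edema as the volume difference. Inhibition % was derived from mean swelling versus the control group.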

Rattus norvegicus [7] = test: Compound was tested for the inhibition of rat reversed passive Arthus pleurisy after peroral administration of 100 mg/kg dose at 0.12 mL of exudate volume with 0.68 mL of control (injected intrapleurally); method in brief: as §1
Rattus norvegicus [8] = test: Antiinflammatory activity on Zymosan-induced rat's paw edema(ZPE) after peroral administration of 30 mg/kg dose with control swelling of 66.9%; method in brief: as §4
Rattus norvegicus [9] = test: Antiinflammatory activity on Zymosan-induced rat's paw edema(ZPE) after peroral administration of 100 mg/kg dose with control swelling of 66.9%; method in brief: as §4
Rattus norvegicus [10] = test: Compound was tested for the inhibition of arachidonic acid-induced rat's paw edema(APE) after peroral administration of 30 mg/kg dose with control swelling of 33.8%
Method in brief: (§5)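 Test: arachidonic acid paw edema in male Wistar rats of about 150 g. Oral dosing in 5% arabic gum came 1 h before subplantar injection of 1% arachidonic acid sodium salt in 0.1 mL saline into the hind paw. Plethysmograph paw volume was read before dosing and 1 h post-irritant, and edema = volume difference. % inhibition was taken from mean swelling against controls.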

Rattus norvegicus [11] = test: Antiinflammatory activity on Carrageenan rat's paw edema(CPE) after peroral administration of 30 mg/kg dose
Rattus norvegicus [12] = test: Compound was tested for the inhibition of Zymosan-induced rat's paw edema(ZPE) after peroral administration of 30 mg/kg dose; method in brief: as §4
Rattus norvegicus [13] = test: Compound was tested for the inhibition of rat reversed passive Arthus pleurisy after peroral administration of 3 mg/kg dose at 0.6 mL of exudate volume with 0.68 mL of control (injected intrapleurally); method in brief: as §3
Rattus norvegicus [14] = test: Compound was tested for the inhibition of rat reversed passive Arthus pleurisy after peroral administration of 30 mg/kg dose at 0.33 mL of exudate volume with 0.68 mL of control (injected intrapleurally); method in brief: as §3
Rattus norvegicus [15] = test: Compound was tested for the inhibition of Carrageenan rat's paw edema(CPE) after peroral administration of 30 mg/kg dose
Rattus norvegicus [16] = test: Antiinflammatory activity on Carrageenan rat's paw edema(CPE) after peroral administration of 100 mg/kg dose with control swelling of 69.9%
Rattus norvegicus [17] = test: Compound was tested for the inhibition of arachidonic acid-induced rat's paw edema(APE) after peroral administration of 100 mg/kg dose; method in brief: as §5
Rattus norvegicus [18] = test: Compound was tested for the inhibition of rat reversed passive Arthus pleurisy after peroral administration of 100 mg/kg dose at 1.52*10e6 no of cells with 3.24*10e6 cells of control; method in brief: as §1
Rattus norvegicus [19] = test: Compound was tested for the inhibition of arachidonic acid-induced rat's paw edema(APE) after peroral administration of 100 mg/kg dose with control swelling of 51.6%; method in brief: as §5
Rattus norvegicus [20] = test: Compound was tested for the inhibition of rat reversed passive Arthus pleurisy after peroral administration of 30 mg/kg dose at 2.79*10e6 no of cells with 3.24*10e6 cells of control; method in brief: as §3
Rattus norvegicus [21] = test: Compound was tested for the inhibition of rat reversed passive Arthus pleurisy after peroral administration of 3 mg/kg dose at 3.17*10e6 no of cells with 3.24*10e6 cells of control; method in brief: as §3
Rattus norvegicus [22] = test: Compound was tested for the inhibition of rat reversed passive Arthus pleurisy after peroral administration of 10 mg/kg dose at 3.18*10e6 no of cells with 3.24*10e6 cells of control; method in brief: as §1
Rattus norvegicus [23] = test: Compound was tested for the inhibition of rat reversed passive Arthus pleurisy after peroral administration of 10 mg/kg dose at 0.44 mL of exudate volume with 0.68 mL of control (injected intrapleurally); method in brief: as §1
Rattus norvegicus [24] = test: Compound was tested for the inhibition of arachidonic acid-induced rat's paw edema(APE) after peroral administration of 30 mg/kg dose; method in brief: as §5
Rattus norvegicus [25] = test: Compound was tested for the inhibition of rat reversed passive Arthus pleurisy after peroral administration of 100 mg/kg dose at 3.37*10e6 no of cells with 3.86*10e6 cells of control; method in brief: as §3
Rattus norvegicus [26] = test: Compound was tested for the inhibition of rat reversed passive Arthus pleurisy after peroral administration of 100 mg/kg dose at 0.73 mL of exudate volume with 0.86 mL of control (injected intrapleurally); method in brief: as §1
Rattus norvegicus [27] = test: Antiinflammatory activity on Carrageenan rat's paw edema(CPE) after peroral administration of 100 mg/kg dose with control swelling of 90.0%
Rattus norvegicus [28] = test: Antiinflammatory activity on Zymosan-induced rat's paw edema(ZPE) after peroral administration of 100 mg/kg dose with control swelling of 85.5%; method in brief: as §4

For `COc1ccccc1NC(=O)c1c(O)c2cccnc2n(-c2ccccc2)c1=O`, the inhibition in vivo at 100 mg/kg (Rattus norvegicus [1]) was 16.7%, the inhibition in vivo at 100 mg/kg (Rattus norvegicus [2]) was 8.1% and the inhibition in vivo at 100 mg/kg (Rattus norvegicus [3]) was -10.1%. For the same compound, the inhibition in vivo at 100 mg/kg (Rattus norvegicus [4]) was 26.8%, the Swelling (Rattus norvegicus [5]) was 70.7% and the Swelling (Rattus norvegicus [6]) was 65.9%.
Compound `O=C(Cn1c(=O)sc2ccc(Cl)cc21)N1CCN(CCO)CC1` [TIARAMIDE] has an inhibition in vivo at 100 mg/kg (Rattus norvegicus [7]) of 94.9%, an inhibition in vivo at 100 mg/kg (Rattus norvegicus [2]) of 23% and a Swelling (Rattus norvegicus [8]) of 56.8%. It also gave a Swelling (Rattus norvegicus [9]) of 51.5%, an inhibition in vivo at 100 mg/kg (Rattus norvegicus [3]) of 13.3% and a Swelling (Rattus norvegicus [10]) of 32.1%. It also gave a Swelling (Rattus norvegicus [11]) of 64%, an inhibition in vivo at 30 mg/kg (Rattus norvegicus [12]) of 15.1% and an inhibition in vivo at 3 mg/kg (Rattus norvegicus [13]) of 13.6%. It also gave an inhibition in vivo at 30 mg/kg (Rattus norvegicus [14]) of 59.3%, an inhibition in vivo at 30 mg/kg (Rattus norvegicus [15]) of 8.4% and a Swelling (Rattus norvegicus [16]) of 60.6%. The inhibition in vivo at 100 mg/kg (Rattus norvegicus [17]) was 48.3%, the inhibition in vivo at 100 mg/kg (Rattus norvegicus [18]) was 67.2% and the Swelling (Rattus norvegicus [19]) was 26.7%. It also gave an inhibition in vivo at 30 mg/kg (Rattus norvegicus [20]) of 9.8%, an inhibition in vivo at 3 mg/kg (Rattus norvegicus [21]) of 2.7% and an inhibition in vivo at 10 mg/kg (Rattus norvegicus [22]) of 2.3%. It also gave an inhibition in vivo at 10 mg/kg (Rattus norvegicus [23]) of 40.7% and an inhibition in vivo at 30 mg/kg (Rattus norvegicus [24]) of 5%.
Compound `Cc1ccccc1NC(=O)c1c(O)c2cccnc2n(-c2ccccc2)c1=O` has an inhibition in vivo at 100 mg/kg (Rattus norvegicus [2]) of 11.7%, an inhibition in vivo at 100 mg/kg (Rattus norvegicus [25]) of 16.6% and an inhibition in vivo at 100 mg/kg (Rattus norvegicus [3]) of 9.8%. The inhibition in vivo at 100 mg/kg (Rattus norvegicus [26]) was 16.9%, the Swelling (Rattus norvegicus [27]) was 81.2% and the Swelling (Rattus norvegicus [28]) was 75.5%.
